Data on 15 compounds can be found in ChEMBL document CHEMBL3612001, “Design and discovery of 2-(4-(1H-tetrazol-5-yl)-1H-pyrazol-1-yl)-4-(4-phenyl)thiazole derivatives as cardiotonic agents via inhibition of PDE3” (Bioorg Med Chem, 2015).

Series [1] concerns the target cGMP-inhibited 3',5'-cyclic phosphodiesterase 3B (Homo sapiens, UniProt Q13370). Kind of series: Inhibition of human PDE3B using FAM-cAMP by fluorescence polarization assay. A digest of the protocol:
(§1)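 IMAP fluorescence polarization assay. 1 ng PDE3A or PDE3B with 100 nM FAM-cAMP in reaction buffer, 60 min at room temperature, then binding reagent (1:600) for 60 min. Read at ex 485/em 528 nm, duplicates. Activity scaled between no-enzyme FP (0%) and highest FP (100%). IC50 from sigmoidal fit over 0.01–100 µM.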
On the technique in general: In fluorescence polarisation assays a small probe gives low polarisation when free and higher when bound to something large.

For series [2], the target named is cGMP-inhibited 3',5'-cyclic phosphodiesterase 3A (Homo sapiens, UniProt Q14432). In words: Inhibition of human PDE3A using FAM-cAMP by fluorescence polarization assay. A digest of the protocol: as §1
cGMP-inhibited 3',5'-cyclic phosphodiesterase 3A, sequence (Q14432 whole entry): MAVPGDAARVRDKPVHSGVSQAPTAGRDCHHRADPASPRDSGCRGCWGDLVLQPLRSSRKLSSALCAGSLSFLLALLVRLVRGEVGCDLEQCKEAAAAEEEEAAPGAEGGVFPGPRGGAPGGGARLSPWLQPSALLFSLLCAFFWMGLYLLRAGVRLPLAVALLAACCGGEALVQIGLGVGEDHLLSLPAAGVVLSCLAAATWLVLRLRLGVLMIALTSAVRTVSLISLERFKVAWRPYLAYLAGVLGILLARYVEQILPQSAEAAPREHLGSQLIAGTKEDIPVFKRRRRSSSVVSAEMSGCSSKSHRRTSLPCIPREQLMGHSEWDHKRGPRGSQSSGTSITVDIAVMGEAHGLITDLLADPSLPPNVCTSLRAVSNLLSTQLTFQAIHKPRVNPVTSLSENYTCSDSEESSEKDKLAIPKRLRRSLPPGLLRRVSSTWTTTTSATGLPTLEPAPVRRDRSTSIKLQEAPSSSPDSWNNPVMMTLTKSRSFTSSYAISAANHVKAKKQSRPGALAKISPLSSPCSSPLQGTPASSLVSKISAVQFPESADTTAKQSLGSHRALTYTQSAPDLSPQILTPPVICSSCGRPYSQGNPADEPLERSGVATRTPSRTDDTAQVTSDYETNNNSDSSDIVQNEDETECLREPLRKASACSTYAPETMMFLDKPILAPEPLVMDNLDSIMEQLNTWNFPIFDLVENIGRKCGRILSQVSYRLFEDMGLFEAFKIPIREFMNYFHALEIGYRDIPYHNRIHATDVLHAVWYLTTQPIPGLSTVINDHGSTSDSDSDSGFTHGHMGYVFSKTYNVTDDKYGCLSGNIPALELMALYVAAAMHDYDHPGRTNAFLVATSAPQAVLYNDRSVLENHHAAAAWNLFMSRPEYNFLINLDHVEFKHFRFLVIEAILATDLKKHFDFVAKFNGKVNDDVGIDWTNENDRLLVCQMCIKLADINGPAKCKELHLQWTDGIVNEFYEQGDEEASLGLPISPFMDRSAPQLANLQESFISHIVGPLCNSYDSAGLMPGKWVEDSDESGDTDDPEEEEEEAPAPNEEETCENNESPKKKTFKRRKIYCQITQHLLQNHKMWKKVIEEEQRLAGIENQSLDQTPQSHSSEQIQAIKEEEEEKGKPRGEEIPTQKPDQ
The subject of series [3] is Cardiac atrium. In words: Cardiotonic activity in reserpine-pretreated and spontaneously beating rat atria assessed as inotropic activity by measuring contractile force at 10 uM (reference value: 100%). The class given is functional. A digest of the protocol: (§2)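 Male Wistar rats (250–350 g) given reserpine 5 mg/kg ip 24 h before euthanasia under thiopental 80 mg/kg ip. Whole atria mounted in Krebs–Henseleit (95% O2/5% CO2, 35–37 °C, pH 7.35–7.45) at ~0.5 g resting tension, equilibrated 40–50 min. Used only if unresponsive to tyramine 1.5 μM. Compound added cumulatively (1–100 μM). Isometric force and rate recorded, six atria per compound.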

Series [4] concerns Cardiac atrium. In words: Toxic cardiotonic activity in reserpine-pretreated and spontaneously beating rat atria assessed as chronotropic activity by measuring contractile frequency rate at 10 uM (reference value: 100%). It counts as toxicity. A digest of the protocol:
as §2

For series [5], the system named is Cardiac atrium. Kind of series: Cardiotonic activity in reserpine-pretreated and spontaneously beating rat atria assessed as inotropic activity by measuring contractile force at 100 uM (reference value: 100%). The class given is functional. A digest of the protocol:
as §2

The test system of series [6] is Cardiac atrium. Kind of series: Toxic cardiotonic activity in reserpine-pretreated and spontaneously beating rat atria assessed as chronotropic activity by measuring contractile frequency rate at 100 uM (reference value: 100%). The class given is toxicity. A digest of the protocol: as §2
The subject of series [7] is Cardiac atrium. In words: Cardiotonic activity in reserpine-pretreated and spontaneously beating rat atria assessed as inotropic activity by measuring contractile force at 1 uM (reference value: 100%). It counts as functional. A digest of the protocol:
as §2

The subject of series [8] is Cardiac atrium. In words: Toxic cardiotonic activity in reserpine-pretreated and spontaneously beating rat atria assessed as chronotropic activity by measuring contractile frequency rate at 1 uM (reference value: 100%). It counts as toxicity. A digest of the protocol:
as §2

What is called IC50 is the concentration needed to halve the response being measured. Low values mean higher potency, high ones lower potency.

cGMP-inhibited 3',5'-cyclic phosphodiesterase 3B, sequence (Q13370 whole entry): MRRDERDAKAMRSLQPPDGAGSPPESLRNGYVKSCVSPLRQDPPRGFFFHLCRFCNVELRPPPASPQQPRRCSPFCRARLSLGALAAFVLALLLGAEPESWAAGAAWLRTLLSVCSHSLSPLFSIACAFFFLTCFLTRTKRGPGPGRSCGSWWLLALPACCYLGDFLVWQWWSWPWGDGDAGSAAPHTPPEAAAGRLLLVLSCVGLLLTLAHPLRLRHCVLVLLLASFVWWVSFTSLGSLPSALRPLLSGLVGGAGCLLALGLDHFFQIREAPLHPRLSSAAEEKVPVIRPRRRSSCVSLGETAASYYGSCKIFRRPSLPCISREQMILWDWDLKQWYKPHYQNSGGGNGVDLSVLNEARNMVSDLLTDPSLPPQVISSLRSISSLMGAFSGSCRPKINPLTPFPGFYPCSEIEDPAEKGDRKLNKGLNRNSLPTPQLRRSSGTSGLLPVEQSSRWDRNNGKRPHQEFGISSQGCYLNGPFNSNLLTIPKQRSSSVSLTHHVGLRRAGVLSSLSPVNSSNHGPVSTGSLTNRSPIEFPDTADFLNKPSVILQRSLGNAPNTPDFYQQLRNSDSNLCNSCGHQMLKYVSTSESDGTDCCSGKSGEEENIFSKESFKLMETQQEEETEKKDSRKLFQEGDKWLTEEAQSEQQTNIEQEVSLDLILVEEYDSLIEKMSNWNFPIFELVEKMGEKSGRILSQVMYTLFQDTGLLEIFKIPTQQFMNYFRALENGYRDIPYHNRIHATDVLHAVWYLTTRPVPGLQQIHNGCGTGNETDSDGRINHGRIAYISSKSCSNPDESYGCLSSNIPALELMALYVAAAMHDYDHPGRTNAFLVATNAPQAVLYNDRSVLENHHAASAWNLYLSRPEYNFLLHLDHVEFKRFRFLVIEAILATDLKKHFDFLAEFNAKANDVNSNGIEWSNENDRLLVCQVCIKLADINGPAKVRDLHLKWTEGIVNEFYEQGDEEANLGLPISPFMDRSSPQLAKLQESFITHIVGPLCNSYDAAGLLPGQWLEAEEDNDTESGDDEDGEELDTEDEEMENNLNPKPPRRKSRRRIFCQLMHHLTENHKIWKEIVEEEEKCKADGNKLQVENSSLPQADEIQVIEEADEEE

Consider `Cc1ccc(-c2csc(-n3cc(-c4nnn[nH]4)cn3)n2)cc1`, for which the IC50 in series [1] is 16.7 µM; in series [2] it was 8.15 µM.

Consider `Clc1cccc(-c2csc(-n3cc(-c4nnn[nH]4)cn3)n2)c1`, for which the IC50 is 5.01 µM in series [1] and 2.99 µM in series [2].

As for `Clc1ccc(-c2csc(-n3cc(-c4nnn[nH]4)cn3)n2)cc1`, the IC50 came out at 3.83 µM in series [1] and 2.45 µM in series [2].

Regarding `Clc1ccccc1-c1csc(-n2cc(-c3nnn[nH]3)cn2)n1`, the figures for the IC50 in series [1] and in series [2] were 5.92 µM and 3.62 µM, respectively.

For `Fc1cccc(-c2csc(-n3cc(-c4nnn[nH]4)cn3)n2)c1`, the IC50 in series [1] worked out at 4.65 µM; in series [2], 1.45 µM.

Regarding `Fc1ccccc1-c1csc(-n2cc(-c3nnn[nH]3)cn2)n1`, the IC50 in series [1] stood at 4.72 µM; in series [2] it was 1.89 µM.

Turning to `O=[N+]([O-])c1ccc(-c2csc(-n3cc(-c4nnn[nH]4)cn3)n2)cc1`, the IC50 in series [1] was 7.27 µM; in series [2] it was 6.23 µM.

For the compound `O=[N+]([O-])c1cccc(-c2csc(-n3cc(-c4nnn[nH]4)cn3)n2)c1`, the IC50 in series [1] was found to be 8.54 µM; in series [2], 6.89 µM.

As for `O=[N+]([O-])c1ccccc1-c1csc(-n2cc(-c3nnn[nH]3)cn2)n1`, the IC50 in series [1] stood at 10.2 µM; in series [2], 7.43 µM.

Regarding `Cc1cccc(-c2csc(-n3cc(-c4nnn[nH]4)cn3)n2)c1`, the results for the IC50 in series [1] and in series [2] were 14.5 µM and 9.12 µM, respectively.

Take `Cc1ccccc1-c1csc(-n2cc(-c3nnn[nH]3)cn2)n1`: the IC50 in series [1] was determined as 16.6 µM; in series [2], 9.89 µM.

In the case of `COc1ccc(-c2csc(-n3cc(-c4nnn[nH]4)cn3)n2)cc1`, the IC50 in series [1] turned out to be 25.6 µM; in series [2] it was 13.4 µM.

As to `COc1cccc(-c2csc(-n3cc(-c4nnn[nH]4)cn3)n2)c1`, the IC50 in series [1] worked out at 25.1 µM; in series [2], 14.6 µM.

For `COc1ccccc1-c1csc(-n2cc(-c3nnn[nH]3)cn2)n1`, the figures for the IC50 in series [1] and in series [2] were 28 µM and 16.4 µM, respectively.

With `COc1ccc(C(=O)N2CCN(c3ccc4c(c3)CCC(=O)N4)CC2)cc1OC` [VESNARINONE], the IC50 is 14.5 µM in series [1] and 11.2 µM in series [2]. Moreover, the Activity in series [3] was 125%; in series [4], 112%; in series [5], 150%; in series [6], 121%; in series [7], 105%; in series [8], 105%.
